Measured values as given in ChEMBL document CHEMBL4020838, “The Discovery of ( S)-1-(6-(3-((4-(1-(Cyclopropanecarbonyl)piperidin-4-yl)-2-methylphenyl)amino)-2,3-dihydro-1 H-inden-4-yl)pyridin-2-yl)-5-methyl-1 H-pyrazole-4-carboxylic Acid, a Soluble Guanylate Cyclase Activator Specifically Designed for Topical Ocular Delivery as a Therapy for Glaucoma” (J Med Chem, 2018).
Active and inactive are the calls of the source. No cut-off for these calls is given here.

Experiments:
Cynomolgus monkey [1] = assay: Reduction of intraocular pressure in laser-induced ocular hypertensive cynomolgus monkey at 300 ug administered as single topical dose; assay type: functional; settings: Macaca fascicularis
Summary of the method: (§1)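 Cynomolgus monkeys with laser-induced elevated IOP received a single topical ocular dose of 300 μg in a 30 μL drop. IOP and ocular signs were observed after dosing.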

Homo sapiens [2] = organism: Homo sapiens; assay: Activation of soluble guanylate cyclase in human GTM3 cells assessed as increase in cGMP production after 30 mins by fluorescence assay relative to 1-{6-[5-chloro-2-({4-[trans-4-(trifluoromethyl)cyclohexyl]-benzyl}oxy)phenyl)pyridin-2-yl)-5-(trifluoromethyl)-1H-pyrazole-4-carboxylic acid; assay type: cell-based
Summary of the method: (§2)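 Immortalized glaucomatous trabecular meshwork (GTM-3) cells expressing endogenous levels of sGC were used. cGMP was read across a dose range. EC50 and Emax were derived from the dose-response curve.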

Homo sapiens [3] = organism: Homo sapiens; assay: Activation of HUVEC-derived soluble guanylate cyclase expressed in CHOK1 cells assessed as increase in cGMP production after 1 hr by HTRF assay relative to 1-{6-[5-chloro-2-({4-[trans-4-(trifluoromethyl)cyclohexyl]-benzyl}oxy)phenyl)pyridin-2-yl)-5-(trifluoromethyl)-1H-pyrazole-4-carboxylic acid; assay type: cell-based
Summary of the method: (§3)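 High-throughput assay in Chinese hamster ovary cells expressing sGC. cGMP was measured across a dose range. EC50 and Emax (maximal cGMP produced) were taken from the dose-response curve.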

Cynomolgus monkey [4] = assay: Toxicity in laser-induced ocular hypertensive cynomolgus monkey assessed as ocular irritation at 300 ug administered as single topical dose; parameters: species or system Macaca fascicularis; settings: in vivo, topical_or_ocular; summary of the method: as §1
[5] = Activation of soluble guanylate cyclase in human GTM3 cells assessed as increase in cGMP production after 30 mins by fluorescence assay; assay type: cell-based; settings: Homo sapiens, GTM3, 0.5 h; summary of the method: as §2
Oryctolagus cuniculus [6] = assay: Toxicity in New Zealand albino rabbit eye up to 300 ug administered as single topical dose measured up to 24 hrs post dose; settings: in vivo, topical_or_ocular
[7] = Activation of HUVEC-derived soluble guanylate cyclase expressed in CHOK1 cells assessed as increase in cGMP production after 1 hr by HTRF assay; assay type: cell-based; settings: CHO-K1, 1 h; summary of the method: as §3
Cynomolgus monkey [8] = assay: Reduction of intraocular pressure in laser-induced ocular hypertensive cynomolgus monkey at 100 ug administered as single topical dose measured at 6 hr post dose relative to control; assay type: functional, Macaca fascicularis; parameters: scale not given: the % may be the effect or the level left
Summary of the method: (§4)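 Cynomolgus monkeys with laser-induced elevated IOP received one 30 μL topical ocular drop containing 100 μg of compound, formulated as a suspension. Percent IOP reduction was recorded at 6 h and at 24 h after dosing.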

Cynomolgus monkey [9] = assay: Toxicity in laser-induced ocular hypertensive cynomolgus monkey assessed as conjunctival hyperemia at 300 ug administered as single topical dose; parameters: species or system Macaca fascicularis; settings: in vivo, topical_or_ocular; summary of the method: as §1
Oryctolagus cuniculus [10] = assay: Toxicity in New Zealand albino rabbit assessed as conjunctival hyperemia at 300 ug administered as single topical dose measured up to 24 hrs post dose; settings: in vivo, topical_or_ocular
Cynomolgus monkey [11] = assay: Reduction of intraocular pressure in laser-induced ocular hypertensive cynomolgus monkey at 100 ug administered as single topical dose measured at 24 hrs post dose relative to control; assay type: functional, Macaca fascicularis; parameters: scale not given: the % may be the effect or the level left; summary of the method: as §4
Oryctolagus cuniculus [12] = assay: Toxicity in New Zealand albino rabbit assessed as ocular discharge at 300 ug administered as single topical dose measured up to 24 hrs post dose; settings: in vivo, topical_or_ocular
Cynomolgus monkey [13] = assay: Toxicity in laser-induced ocular hypertensive cynomolgus monkey assessed as ocular discharge at 300 ug administered as single topical dose; parameters: species or system Macaca fascicularis; settings: in vivo, topical_or_ocular; summary of the method: as §1

| Structure (SMILES) | Activity (Cynomolgus monkey [1]) | Emax (Homo sapiens [2]) [%] | Emax (Homo sapiens [3]) [%] | Activity (Cynomolgus monkey [4]) | EC50 [5] [nM] | Activity (Oryctolagus cuniculus [6]) | EC50 [7] [nM] | Activity (Cynomolgus monkey [8]) [%] | Activity (Cynomolgus monkey [9]) | Activity (Oryctolagus cuniculus [10]) | Activity (Cynomolgus monkey [11]) [%] | Activity (Oryctolagus cuniculus [12]) | Activity (Cynomolgus monkey [13]) |
| --- | --- | --- | --- | --- | --- | --- | --- | --- | --- | --- | --- | --- | --- |
| CCc1c(C)sc(-c2cccc(-n3ncc(C(=O)O)c3C(F)(F)F)n2)c1COc1ccc(C2CCN(C(=O)C3CC3)CC2)cc1C | Active | 93 | 101 | Toxic | 12 | Non-Toxic | 1 |  |  |  |  |  |  |
| CCC(=O)N1CCC(c2ccc(OCc3ccsc3-c3cccc(-n4ncc(C(=O)O)c4C(F)(F)F)n3)c(C)c2)CC1 |  | 97 | 100 |  | 370 |  | 5.5 | 17 | Toxic | Toxic | 10 | Toxic | Toxic |
